Measurements reported in ChEMBL document CHEMBL4808198, “Synthesis, bioevaluation and docking studies of new imidamide derivatives as nitric oxide synthase inhibitors” (Bioorg Med Chem, 2021).

Legend:
Nitric oxide synthase 1 [1] = target: T1, Nitric oxide synthase 1 (Homo sapiens, UniProt P29475); experiment: Inhibition of human recombinant nNOS expressed in Escherichia coli assessed as reduction in L-[3H]-citrulline level using L-[3H]-arginine as substrate at 1 mM incubated for 30 mins by liquid scintillation method relative to control
T1 sequence (P29475 whole entry): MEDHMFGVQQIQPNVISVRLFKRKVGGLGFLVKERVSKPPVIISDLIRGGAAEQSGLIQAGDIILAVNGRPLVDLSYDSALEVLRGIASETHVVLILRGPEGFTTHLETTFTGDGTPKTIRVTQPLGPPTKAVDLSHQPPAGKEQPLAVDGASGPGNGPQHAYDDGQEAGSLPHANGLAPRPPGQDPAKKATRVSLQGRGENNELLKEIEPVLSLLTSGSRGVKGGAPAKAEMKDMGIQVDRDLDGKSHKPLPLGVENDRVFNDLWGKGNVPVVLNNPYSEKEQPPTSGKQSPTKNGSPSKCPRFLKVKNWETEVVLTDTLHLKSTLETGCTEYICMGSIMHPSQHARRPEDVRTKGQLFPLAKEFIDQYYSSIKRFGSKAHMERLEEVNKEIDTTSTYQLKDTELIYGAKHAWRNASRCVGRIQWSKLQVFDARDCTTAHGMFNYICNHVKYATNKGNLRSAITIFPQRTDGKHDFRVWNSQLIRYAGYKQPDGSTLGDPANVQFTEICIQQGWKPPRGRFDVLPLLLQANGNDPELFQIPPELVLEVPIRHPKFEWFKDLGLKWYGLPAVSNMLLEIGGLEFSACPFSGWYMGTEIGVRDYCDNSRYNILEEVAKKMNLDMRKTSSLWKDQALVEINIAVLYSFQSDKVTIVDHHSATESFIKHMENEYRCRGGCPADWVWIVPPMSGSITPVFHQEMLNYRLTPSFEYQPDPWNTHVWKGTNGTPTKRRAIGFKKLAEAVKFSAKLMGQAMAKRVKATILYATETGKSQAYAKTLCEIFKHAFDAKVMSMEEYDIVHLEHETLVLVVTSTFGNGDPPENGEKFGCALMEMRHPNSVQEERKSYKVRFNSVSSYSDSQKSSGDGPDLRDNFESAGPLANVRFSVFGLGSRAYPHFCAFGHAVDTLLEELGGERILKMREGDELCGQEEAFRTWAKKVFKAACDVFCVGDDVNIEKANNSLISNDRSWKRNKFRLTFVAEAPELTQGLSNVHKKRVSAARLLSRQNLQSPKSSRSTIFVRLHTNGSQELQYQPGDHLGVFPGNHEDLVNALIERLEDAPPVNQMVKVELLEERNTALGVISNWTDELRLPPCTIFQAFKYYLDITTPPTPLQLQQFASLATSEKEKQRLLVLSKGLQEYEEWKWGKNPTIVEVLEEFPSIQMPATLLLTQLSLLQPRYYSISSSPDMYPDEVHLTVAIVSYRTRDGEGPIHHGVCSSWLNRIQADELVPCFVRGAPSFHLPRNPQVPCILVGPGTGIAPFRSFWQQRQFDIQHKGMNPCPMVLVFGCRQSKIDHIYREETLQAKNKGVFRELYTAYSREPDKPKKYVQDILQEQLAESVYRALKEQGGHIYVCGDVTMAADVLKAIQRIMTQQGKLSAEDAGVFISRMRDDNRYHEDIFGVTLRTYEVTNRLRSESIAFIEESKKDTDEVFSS

[2] = target: T2, Nitric oxide synthase, inducible (Homo sapiens, UniProt P35228); experiment: Inhibition of N-terminal His-tagged human recombinant iNOS expressed in Escherichia coli assessed as reduction in L-[3H]-citrulline level using L-[3H]-arginine as substrate at 1 mM incubated for 30 mins by liquid scintillation method relative to control
T2 sequence (P35228 whole entry): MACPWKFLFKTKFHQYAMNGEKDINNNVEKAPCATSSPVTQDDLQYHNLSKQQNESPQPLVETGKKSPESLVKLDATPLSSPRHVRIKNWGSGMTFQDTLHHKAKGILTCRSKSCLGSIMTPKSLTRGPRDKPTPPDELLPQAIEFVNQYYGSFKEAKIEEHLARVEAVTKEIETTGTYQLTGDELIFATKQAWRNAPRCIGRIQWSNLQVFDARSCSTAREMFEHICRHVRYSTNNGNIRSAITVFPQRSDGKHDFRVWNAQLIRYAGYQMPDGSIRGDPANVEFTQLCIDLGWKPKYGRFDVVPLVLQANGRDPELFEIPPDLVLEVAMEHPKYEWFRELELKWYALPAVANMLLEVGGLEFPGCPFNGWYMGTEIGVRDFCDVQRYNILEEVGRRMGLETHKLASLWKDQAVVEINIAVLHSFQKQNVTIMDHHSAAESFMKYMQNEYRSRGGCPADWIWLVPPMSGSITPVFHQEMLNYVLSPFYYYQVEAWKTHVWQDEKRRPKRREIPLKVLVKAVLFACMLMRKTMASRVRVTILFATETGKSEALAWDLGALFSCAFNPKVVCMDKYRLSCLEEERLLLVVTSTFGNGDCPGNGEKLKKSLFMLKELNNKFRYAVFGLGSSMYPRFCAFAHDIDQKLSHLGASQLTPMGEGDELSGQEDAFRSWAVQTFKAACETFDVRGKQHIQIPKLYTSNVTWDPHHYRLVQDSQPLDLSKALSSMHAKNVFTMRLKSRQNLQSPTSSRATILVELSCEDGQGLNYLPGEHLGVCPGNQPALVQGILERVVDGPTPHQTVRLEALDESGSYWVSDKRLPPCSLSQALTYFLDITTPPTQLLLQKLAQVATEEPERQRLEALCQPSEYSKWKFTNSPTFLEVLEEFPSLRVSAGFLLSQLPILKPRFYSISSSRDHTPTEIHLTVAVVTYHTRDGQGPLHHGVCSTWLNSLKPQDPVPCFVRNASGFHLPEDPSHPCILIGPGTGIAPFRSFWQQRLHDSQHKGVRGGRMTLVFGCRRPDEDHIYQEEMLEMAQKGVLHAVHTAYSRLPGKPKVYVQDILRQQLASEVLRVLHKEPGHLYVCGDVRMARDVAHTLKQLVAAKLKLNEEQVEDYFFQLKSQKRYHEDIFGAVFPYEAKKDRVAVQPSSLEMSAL

HUVEC = experiment: Cytotoxicity against HUVEC assessed as reduction in cell viability at 10 to 100 uM measured after 30 mins by MTT assay; assay type: cell-based; conditions: human, 0.5 h, 500 µM, in the assay text read “10 to 500 uM” for “10 to 100 uM”
Method in brief: (§1)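 HUVECs seeded at 1x10⁴ cells/well, grown 24 h at 37 °C, switched to serum-free medium for at least 2 h, then exposed to serial dilutions (10 - 500 µM) for 30 min. MTT added for 3 h at 37 °C, formazan dissolved in DMSO, absorbance read at 570 nm minus 630 nm background. Viability given as % of untreated cells. At least three independent runs in triplicate.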

[3] = target: T2, Nitric oxide synthase, inducible; experiment: Inhibition of N-terminal His-tagged human recombinant iNOS expressed in Escherichia coli assessed as reduction in L-[3H]-citrulline level using L-[3H]-arginine as substrate incubated for 30 min by scintillation counting
[4] = Cytotoxicity against HUVEC assessed as reduction in cell viability at 500 uM measured after 30 mins by MTT assay relative to control; assay type: cell-based; conditions: human, HUVEC cells, read-out: INH; method in brief: as §1
Nitric oxide synthase 3 [5] = target: T3, Nitric oxide synthase 3 (Rattus norvegicus, UniProt Q62600); experiment: Inhibition of eNOS in Wistar rat endothelium-intact thoracic aortic rings assessed as inhibition of acetylcholine-evoked relaxation at 20 uM pretreated with compound for 30 mins followed by norepinephrine addition and later incubated with acetylcholine; assay type: tissue-based, Thoracic aorta; conditions: 0.5 h
T3 sequence (Q62600 whole entry): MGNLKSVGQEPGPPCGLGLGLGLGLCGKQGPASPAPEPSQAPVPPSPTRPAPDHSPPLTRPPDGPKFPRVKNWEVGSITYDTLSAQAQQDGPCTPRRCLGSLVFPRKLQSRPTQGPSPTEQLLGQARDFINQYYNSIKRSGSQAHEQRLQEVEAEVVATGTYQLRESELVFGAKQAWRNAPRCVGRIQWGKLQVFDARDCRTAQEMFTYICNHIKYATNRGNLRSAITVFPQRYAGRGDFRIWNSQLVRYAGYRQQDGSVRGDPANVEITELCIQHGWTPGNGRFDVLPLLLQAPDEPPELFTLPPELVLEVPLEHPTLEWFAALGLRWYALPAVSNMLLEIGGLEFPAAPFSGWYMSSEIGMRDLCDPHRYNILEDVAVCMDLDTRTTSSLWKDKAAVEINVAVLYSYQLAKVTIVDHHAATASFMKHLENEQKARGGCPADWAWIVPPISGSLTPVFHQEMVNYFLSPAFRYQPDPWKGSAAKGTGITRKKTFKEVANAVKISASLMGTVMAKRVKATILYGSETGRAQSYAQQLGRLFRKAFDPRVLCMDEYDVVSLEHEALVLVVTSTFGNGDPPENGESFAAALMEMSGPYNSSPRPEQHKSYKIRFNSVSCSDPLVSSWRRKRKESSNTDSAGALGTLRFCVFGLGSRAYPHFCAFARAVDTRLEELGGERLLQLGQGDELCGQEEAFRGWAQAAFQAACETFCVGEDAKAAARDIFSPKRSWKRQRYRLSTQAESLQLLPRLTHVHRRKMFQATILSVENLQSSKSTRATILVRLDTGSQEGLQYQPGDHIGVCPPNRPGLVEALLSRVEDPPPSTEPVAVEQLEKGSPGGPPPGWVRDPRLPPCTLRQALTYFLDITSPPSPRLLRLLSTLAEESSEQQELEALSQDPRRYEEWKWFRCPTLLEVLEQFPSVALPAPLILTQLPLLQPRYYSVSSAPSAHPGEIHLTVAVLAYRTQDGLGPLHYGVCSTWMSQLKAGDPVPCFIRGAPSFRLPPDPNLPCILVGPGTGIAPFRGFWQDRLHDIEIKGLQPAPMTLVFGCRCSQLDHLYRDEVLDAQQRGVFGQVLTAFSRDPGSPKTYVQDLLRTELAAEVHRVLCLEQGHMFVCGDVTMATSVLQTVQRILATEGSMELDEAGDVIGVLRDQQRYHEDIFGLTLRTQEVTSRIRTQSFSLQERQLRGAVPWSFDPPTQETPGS
Method in brief: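 Rat descending thoracic aortic rings with endothelium, in Krebs at 37 °C gassed with 95% O₂/5% CO₂, 2 g resting tension, isometric recording. Incubated 30 min with compound (20 µM), L-NAME (100 µM) or DMSO vehicle (1/10⁶), contracted with 1 µM norepinephrine, then cumulative acetylcholine. Relaxation given as % of norepinephrine contraction. Two-way ANOVA with Dunnett's test.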

Nitric oxide synthase 1 [6] = target: T1, Nitric oxide synthase 1; experiment: Inhibition of human recombinant nNOS expressed in Escherichia coli assessed as reduction in L-[3H]-citrulline level using L-[3H]-arginine as substrate incubated for 30 min by scintillation counting
Nitric oxide synthase 3 [7] = target: T3, Nitric oxide synthase 3; experiment: Inhibition of eNOS in Wistar rat endothelium-intact thoracic aortic rings assessed as inhibition of acetylcholine-evoked relaxation at 100 uM pretreated with compound for 30 mins followed by norepinephrine addition and later incubated with acetylcholine; assay type: tissue-based, Thoracic aorta; conditions: 0.5 h
Method in brief: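 Descending thoracic aortic rings with endothelium were held in Krebs solution at 37 °C, gassed with 95% O2/5% CO2, at 2 g resting tension, with isometric force recorded. Rings were incubated 30 min with test agent or DMSO vehicle (1/10⁶), then contracted with 1 µM norepinephrine. At plateau, acetylcholine was added cumulatively. Relaxation is given as % of norepinephrine contraction; n = rings from different rats; two-way ANOVA with Dunnett.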

Row | SMILES | inhibition (Nitric oxide synthase 1 [1]) | inhibition [2] | IC50 [3] | inhibition (INH) (Nitric oxide synthase 3 [5]) | IC50 (Nitric oxide synthase 1 [6]) | Activity (HUVEC) | cytotoxicity at 0.5 h, 500 µM [4] | inhibition (INH) (Nitric oxide synthase 3 [7])
1 | N=C(NCCC(=O)c1ccccc1N)c1ccccc1 | 66.5% | 35.6% | – | – | – | – | – | –
2 | COc1ccc(N)c(C(O)CCNC(=N)c2ccc(C(F)(F)F)cc2)c1 (stereo not given) | 12.5% | 99.6% | 20 µM | Not Active | > 1000 µM | Non-Toxic | 20% | –
3 | N=C(NCCC(O)c1ccccc1N)c1ccc(C(F)(F)F)cc1 (stereo not given) | 36.5% | 60.5% | – | – | – | – | – | –
4 | COC(=O)[C@@H](N)CCCNC(=N)N[N+](=O)[O-] [L-NAME] | – | – | – | – | – | – | – | Active
5 | N=C(NCCC(=O)c1ccccc1N)c1ccc(Cl)cc1 | 37.4% | 33.4% | – | – | – | – | – | –
6 | CC(=N)NCCC(O)c1ccccc1N (stereo not given) | 28.3% | 16.2% | – | – | – | – | – | –
7 | COc1ccc(N)c(C(O)CCNC(=N)c2ccc(Cl)cc2)c1 (stereo not given) | 58.5% | 81% | – | – | – | – | – | –
8 | COc1ccc(N)c(C(O)CCNC(=N)c2ccccc2)c1 (stereo not given) | 7.18% | 95.9% | 22.5 µM | – | > 1000 µM | Non-Toxic | 20% | –
9 | N=C(NCCC(O)c1ccccc1N)c1ccc(Cl)cc1 (stereo not given) | 31.6% | 73.2% | – | – | – | – | – | –
10 | N=C(NCCC(O)c1ccccc1N)c1ccccc1 (stereo not given) | 23.2% | 64.1% | – | – | – | – | – | –
11 | N=C(NCCC(=O)c1ccccc1N)c1ccc(C(F)(F)F)cc1 | 56% | 68.6% | – | – | – | – | – | –

Continued, in another order:

Row | inhibition (Nitric oxide synthase 1 [1]) | inhibition [2] | IC50 [3] | inhibition (INH) (Nitric oxide synthase 3 [5]) | IC50 (Nitric oxide synthase 1 [6]) | SMILES | Activity (HUVEC) | cytotoxicity at 0.5 h, 500 µM [4] | inhibition (INH) (Nitric oxide synthase 3 [7])
12 | – | – | 180 µM | – | 130 µM | CNC(=S)NCCC(O)c1cc(OC)ccc1N (stereo not given) | – | – | –
13 | 86.4% | 75.1% | – | – | – | COc1ccc(N)c(C(=O)CCNC(=N)c2ccc(Cl)cc2)c1 | – | – | –
14 | 85.9% | 94.7% | 45.2 µM | – | 194 µM | COc1ccc(N)c(C(=O)CCNC(=N)c2ccccc2)c1 | Non-Toxic | 20% | –
15 | 19.9% | 99.1% | 25.6 µM | – | > 1000 µM | CC(=N)NCCC(=O)c1cc(Cl)ccc1N | Non-Toxic | 20% | –
16 | 66.1% | 49.1% | – | – | – | CC(=N)NCCC(O)c1cc(Cl)ccc1N (stereo not given) | – | – | –
17 | – | – | 100 µM | – | > 1000 µM | CCNC(=O)NCCC(=O)c1cc(Cl)ccc1N | – | – | –
18 | 89.2% | 97.6% | 59.7 µM | – | 223 µM | COc1ccc(N)c(C(=O)CCNC(C)=N)c1 | – | – | –
19 | 19% | 57.4% | – | – | – | COc1ccc(N)c(C(O)CCNC(C)=N)c1 (stereo not given) | – | – | –
20 | 88.8% | 22.2% | > 1000 µM | – | 325 µM | CC(=N)NCCC(=O)c1ccccc1N | – | – | –
